ChEMBL document CHEMBL1124954, “Atrial natriuretic peptide receptor modulators: effects of disubstituted quinazolines on receptor binding and in vitro biological activity” (J Med Chem, 1990)
pEC50: −log10 of the molar value. Each block holds one compound with its values, some of them ahead of it. Activity calls are given as the source filed them. No cut-off for these calls is given here.

How the values were obtained:
[1] = In vitro binding affinity towards atrionatriuretic peptide receptor (ANP) using [125I]rANP as radioligand in bovine adrenal zonal glomerulosa membranes
[2] = Percent increase in [125I]rANP binding at 20 uM concentration in bovine zona glomerulosa membranes; assay type: cell membranes
[3] = In vitro binding affinity towards atrionatriuretic peptide receptor (ANP) using [125I]rANP as radioligand in bovine adrenal zonal glomerulosa membranes; Not active at 20 uM
Rattus norvegicus [4] = organism: Rattus norvegicus; assay: Inhibition of ACTH (1 nM)-stimulated aldosterone synthesis was determined in rat adrenal glomerulosa (control = 17.4+/-2.5); assay type: functional
Rattus norvegicus [5] = organism: Rattus norvegicus; assay: Inhibition of aldosterone synthesis was determined in rat adrenal glomerulosa per 2 hours at 10 uM concentration, in the absence of rANP (control = 1.8+/-0.5); assay type: functional
Rattus norvegicus [6] = organism: Rattus norvegicus; assay: Concentration for rANP inhibition of aldosterone synthesis was determined n rat adrenal glomerulosa; assay type: functional
Outline: (§1)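 Collagenase-dispersed male Sprague-Dawley rat adrenal glomerulosa cells were used at about 30,000 cells/mL in M199 with KCl 3.5 mM and BSA 2 mg/mL. They were incubated 2 h at 37 °C with ACTH 1 nM and rANP 10⁻¹⁰–10⁻⁸ M, plus compound or water vehicle. Aldosterone was measured by RIA. The EC50 came from a four-parameter logistic fit, compared by Student's t test, 10 experiments.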

Rattus norvegicus [7] = organism: Rattus norvegicus; assay: ACTH-stimulated aldosterone synthesis was determined in rat adrenal glomerulosa cell suspension (control = 8.5+/-0.9); assay type: functional
Rattus norvegicus [8] = organism: Rattus norvegicus; assay: Inhibition of aldosterone synthesis was determined in rat adrenal glomerulosa per 2 hours at 3 uM concentration, in the absence of rANP (control = 1+/-0.1); assay type: functional
Rattus norvegicus [9] = organism: Rattus norvegicus; assay: Concentration for rANP inhibition of aldosterone synthesis was determined in rat adrenal glomerulosa; assay type: functional; outline: as §1
[10] = In vitro binding affinity towards Atrionatriuretic peptide receptor (ANP) using [125I]rANP as radioligand in bovine adrenal zonal glomerulosa membranes

- SC50 [1]: 2.4 µM
SMILES: CCN(CC)c1nc(NCCN=C(N)N)c2ccccc2n1

- Increase [2]: 25%
SMILES: CCN(CC)c1nc(NCC/N=C(/NC)NC#N)c2ccccc2n1

- SC50 [1]: 2.2 µM
SMILES: CCN(CC)c1nc(NCCCCN=C(N)N)c2ccccc2n1

- SC50 [1]: 4.5 µM
SMILES: CCN(CC)c1nc(NCC/N=C(\N)NC)c2ccccc2n1

- SC50 [1]: 5.6 µM
SMILES: CN(CCCNC(=O)c1ccco1)c1nc(N2CCCC2)c2ccccc2n1

- SC50 [3]: inactive
- pEC50 (Rattus norvegicus [6]): 9.74
SMILES: CCN(CC)c1nc(OC)c2ccccc2n1
- Concentration (Rattus norvegicus [4]): 17.8 ng/mL
- Concentration (Rattus norvegicus [5]): 1.4 ng/mL

- Increase [2]: 12%
SMILES: CC/N=C(/NC#N)NCCNc1nc(N(CC)CC)nc2ccccc12

- SC50 [1]: 7 µM
SMILES: O=C(c1ccco1)N1CCN(c2nc(N3CCCC3)c3ccccc3n2)CC1

- SC50 [1]: 1.5 µM
SMILES: CN(CCCN=C(N)N)c1nc(N2CCCC2)c2ccccc2n1

- SC50 [1]: 1.8 µM
- pEC50 (Rattus norvegicus [9]): 9.92
SMILES: CCN(CC)c1nc(NCCCN=C(N)N)c2ccccc2n1
- Concentration (Rattus norvegicus [7]): 7.7 ng/mL
- Concentration (Rattus norvegicus [8]): 0.9 ng/mL

- SC50 [1]: 4.2 µM
SMILES: c1ccc2c(N3CCCC3)nc(N3CCNCC3)nc2c1

- SC50 [1]: 7.4 µM
SMILES: CC/N=C(/N)NCCNc1nc(N(CC)CC)nc2ccccc12

- SC50 [10]: 25 µM
SMILES: COc1cc2nc(N3CCN(C(=O)c4ccco4)CC3)nc(N)c2cc1OC
